# Reference: ChEMBL document CHEMBL4428080, “Discovery and Pharmacological Characterization of Novel Quinazoline-Based PI3K Delta-Selective Inhibitors” (ACS Med Chem Lett, 2016)
# Tests used:
# [1] = Octanol/water partition coefficient, log P of the compound by high-throughput assay; type: physicochemical
# [2] = Equilibrium solubility of the compound at pH 6.8 by high-throughput assay; type: physicochemical; details: buffer
# How it was run: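 High-throughput equilibrium solubility determination at pH 6.8, reported in mM.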
# [3] = Volume of distribution at steady state in Sprague-Dawley rat at 1 mg/kg, iv by HPLC method; type: ADME, organism-based; details: in vivo, read-out: Vdss
# [4] = Dose normalized AUC in Sprague-Dawley rat at 1 mg/kg, iv by HPLC method; type: ADME, organism-based; details: in vivo
# [5] = Dose normalized AUC in Sprague-Dawley rat at 3 mg/kg, po by HPLC method; type: ADME, organism-based; details: in vivo
# [6] = Oral bioavailability in Sprague-Dawley rat at 3 mg/kg by HPLC method; type: ADME, organism-based; details: in vivo
# How it was run: (§1)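 Oral PK in Sprague Dawley rats at 3 or 30 mg/kg and in dogs at 0.3 mg/kg. Dose-normalized parameters are scaled to 1 mg·kg^-1.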
# [7] = Dose normalized Cmax in Sprague-Dawley rat at 3 mg/kg, po by HPLC method; type: ADME, organism-based; details: in vivo; how it was run: as §1
# [8] = Tmax in Sprague-Dawley rat at 3 mg/kg, po by HPLC method; type: ADME, organism-based; details: in vivo; how it was run: as §1
# [9] = Dose normalized AUC in Sprague-Dawley rat at 30 mg/kg, po by HPLC method; type: ADME, organism-based; details: in vivo; how it was run: as §1
# [10] = Oral bioavailability in Sprague-Dawley rat at 30 mg/kg by HPLC method; type: ADME, organism-based; details: in vivo; how it was run: as §1
# [11] = Dose normalized Cmax in Sprague-Dawley rat at 30 mg/kg, po by HPLC method; type: ADME, organism-based; details: in vivo; how it was run: as §1
# [12] = Tmax in Sprague-Dawley rat at 30 mg/kg, po by HPLC method; type: ADME, organism-based; details: in vivo; how it was run: as §1
# [13] = Volume of distribution at steady state in Beagle dog at 0.1 mg/kg, iv by HPLC method; type: ADME, organism-based, Canis lupus familiaris; details: in vivo, read-out: Vdss
# [14] = Dose normalized AUC in Beagle dog at 0.1 mg/kg, iv by HPLC method; type: ADME, organism-based, Canis lupus familiaris; details: in vivo
# [15] = Dose normalized AUC in Beagle dog at 0.3 mg/kg, po by HPLC method; type: ADME, organism-based, Canis lupus familiaris; details: in vivo; how it was run: as §1
# [16] = Oral bioavailability in Beagle dog at 0.3 mg/kg by HPLC method; type: ADME, organism-based, Canis lupus familiaris; details: in vivo; how it was run: as §1
# [17] = Dose normalized Cmax in Beagle dog at 0.3 mg/kg, po by HPLC method; type: ADME, organism-based, Canis lupus familiaris; details: in vivo; how it was run: as §1
# [18] = Tmax in Beagle dog at 0.3 mg/kg, po by HPLC method; type: ADME, organism-based, Canis lupus familiaris; details: in vivo; how it was run: as §1
# [19] = Drug uptake in Lewis rat blood at 30 mg/kg, po administered as single dose by LC-MS analysis; type: ADME, organism-based; details: in vivo, read-out: Drug uptake
# How it was run: (§2)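 Lewis rats received a single oral dose of 30 mg/kg. Blood was collected at various time points and drug levels were determined.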
# [20] = Tmax in Lewis rat blood at 30 mg/kg, po administered as single dose by LC-MS analysis; type: ADME, organism-based; details: whole blood; how it was run: as §2
logP [1],solubility thermodynamic [2] [µM],SMILES,further results
1.9,800,COc1ccc(-c2ccc3ncnc(-c4cccc(C(=O)N5CCN(C(C)=O)CC5)c4)c3c2)cc1OC,
2.7,> 1000,COc1ccc(-c2ccc3ncnc(-c4cccc(C(=O)N5CCN(C(C)=O)CC5)c4)c3c2)cn1,
2.8,210,COc1ncc(-c2ccc3ncnc(-c4cccc(C(=O)N5CCN(C(C)=O)CC5)c4)c3c2)cc1C#N,Vd [3]: 2 L/kg; AUC/dose [4]: 2315 nM·h; AUC/dose [5]: 500 nM·h; bioavailability [6]: 22%; Cmax/dose [7]: 48 nM; Tmax [8]: 3.5 h; AUC/dose [9]: 237 nM·h; bioavailability [10]: 10%; Cmax/dose [11]: 20 nM; Tmax [12]: 5.3 h; Vd [13]: 1 L/kg; AUC/dose [14]: 2798 nM·h; AUC/dose [15]: 1188 nM·h; bioavailability [16]: 42%; Cmax/dose [17]: 440 nM; Tmax [18]: 0.8 h; concentration [19]: 5000 nM; Tmax [20]: 2 h
3.1,> 1000,CN1CCN(C(=O)c2cccc(-c3ncnc4ccc(-c5cnc6ccccc6c5)cc34)c2)CC1,
3.9,850,COc1ncc(-c2ccc3ncnc(-c4cccc(C(=O)N5CCN(C)CC5)c4)c3c2)cc1C(F)(F)F,
,> 1000,COc1ccc(-c2ccc3ncnc(N4CCC[C@H](C(=O)N5CCN(C)CC5)C4)c3c2)cn1,
1.9,> 1000,COc1ccc(-c2ccc3ncnc(-c4cncc(C(=O)N5CCN(C)CC5)c4)c3c2)cn1,
1.9,420,COc1ncc(-c2ccc3ncnc(-c4cccc(C(=O)N5CCN(C)CC5)c4)c3c2)cc1C#N,
2.8,610,CC(=O)N1CCN(C(=O)c2cccc(-c3ncnc4ccc(-c5cnc6ccccc6c5)cc34)c2)CC1,
3.1,380,COc1ncc(-c2ccc3ncnc(-c4cccc(C(=O)N5CCN(C(C)=O)CC5)c4)c3c2)cc1C(F)(F)F,
2.2,> 1000,COc1ccc(-c2ccc3ncnc(-c4cccc(C(=O)N5CCN(C)CC5)c4)c3c2)cn1,
2.8,850,COc1ccc(-c2ccc3ncnc(-c4cccc(C(=O)N5CCN(C)CC5)c4)c3c2)cc1OC,
